Test results taken from ChEMBL document CHEMBL3098028, “Synthesis and in vitro and in vivo pharmacological evaluation of new 4-aminoquinoline-based compounds” (ACS Med Chem Lett, 2013).
≈ marks a conversion by molar mass, not a printed value.

Experiments:
Plasmodium falciparum [1] = test: Antiplasmodial activity against chloroquine-resistant Plasmodium falciparum K1 after 24 hrs by [3H]hypoxanthine incorporation assay; assay type: functional, organism-based
In short: (§1)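 Antiplasmodial testing was done at the Swiss Tropical and Public Health Institute. Chloroquine, the reference drug, was tested as its diphosphate salt.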

Plasmodium falciparum [2] = test: Antiplasmodial activity against chloroquine-resistant Plasmodium falciparum W2 after 24 hrs by [3H]hypoxanthine incorporation assay; assay type: functional, organism-based; in short: as §1
[3] = Kinetic solubility of the compound in phosphate buffered saline at pH 7.4 after 2 hrs by HPLC analysis; assay type: physicochemical; conditions: read-out: Kinetic_solubility
Plasmodium falciparum [4] = test: Antiplasmodial activity against chloroquine-sensitive Plasmodium falciparum 3D7 after 24 hrs by [3H]hypoxanthine incorporation assay; assay type: functional, organism-based; in short: as §1
Plasmodium falciparum [5] = test: Resistance index, ratio of IC50 for chloroquine-resistant Plasmodium falciparum K1 to IC50 for chloroquine-sensitive Plasmodium falciparum 3D7; assay type: functional
[6] = Kinetic solubility of the compound in 0.01 M HCl at pH 2 after 2 hrs by HPLC analysis; assay type: physicochemical; conditions: read-out: Kinetic_solubility

Structure (SMILES) | IC50 (Plasmodium falciparum [1]) | IC50 (Plasmodium falciparum [2]) | solubility kinetic at 2 h [3] | IC50 (Plasmodium falciparum [4]) | Ratio IC50 (Plasmodium falciparum [5]) | solubility kinetic at 2 h [6]
CC(C)(C)n1nnnc1C(NCCNc1ccnc2cc(Cl)ccc12)c1ccccc1 (centres undefined) | 38 nM | 69 nM | 111 µM (≈ 48.4 µg/mL) | 5 nM | 7.6 | > 200 µM
Cc1ccc(C(NCCNc2ccnc3cc(Cl)ccc23)c2nnn[nH]2)cc1 (centres undefined) | 17400 nM |  |  |  |  | 
Clc1ccc2c(NCCNC(c3ccc(Cl)c(Cl)c3)c3nnn[nH]3)ccnc2c1 (centres undefined) | 4390 nM |  | 70.1 µM (≈ 31.5 µg/mL) |  |  | 191 µM (≈ 85.7 µg/mL)
Clc1ccc(C(NCCNc2ccnc3cc(Cl)ccc23)c2nnn[nH]2)cc1 (centres undefined) | 2380 nM |  | 164 µM (≈ 67.9 µg/mL) |  |  | > 200 µM
Clc1ccc2c(NCCCNC(c3ccccc3)c3nnn[nH]3)ccnc2c1 (centres undefined) | 14300 nM |  |  |  |  | 
Clc1ccc2c(NCCCCNC(c3ccccc3)c3nnn[nH]3)ccnc2c1 (centres undefined) | 6850 nM |  |  |  |  | 
COc1ccc(C(NCCNc2ccnc3cc(Cl)ccc23)c2nnnn2C(C)(C)C)cc1 (centres undefined) | 155 nM | 46 nM |  | 3820 nM | 0.041 | 
